Data reported in ChEMBL document CHEMBL1135916, “Design, synthesis, and structure-activity relationship of pyridyl imidazolidinones: a novel class of potent and selective human enterovirus 71 inhibitors” (J Med Chem, 2002).
“And” between values parts separate entries of the source, which are not always exact repeats. Equal values may be shown once.

Columns and labels:
[1] = system: Enterovirus A71; assay: Inhibition concentration against EV-71; format: functional, organism-based
[2] = (§1) Cytotoxicity against human rhabdomyosarcoma (RD) cells; format: functional
Method in brief: (§2)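 Test compound at various concentrations added to D551 (human normal skin fibroblast), WI38 (human normal lung fibroblast) or RD cells; incubated 96 h at 37 °C; cells harvested and viable cells counted by trypan blue staining. Triplicate, at least twice.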

[3] = as §1; format: functional; remark: listed apart in the source
[4] = Cytotoxicity against human normal skin fibroblast (D551) cells; format: cell-based; method in brief: as §2
[5] = Cytotoxicity against human normal skin fibroblast (W138) cells; format: cell-based; method in brief: as §2
[6] = Selectivity index (D551/EV71) of the compound; format: functional
[7] = Selectivity index (RD/EV71) of the compound; format: functional
[8] = Selectivity index (W138/EV71) of the compound; format: functional
[9] = D551 normal skin fibroblast cells
[10] = W138 normal skin fibroblast cells

Structure (SMILES) | IC50 ([1]; Enterovirus A) [µM] | CC50 ([3]; Homo sapiens, RD) [µM] | also measured
O=C1N(CCCCCOc2ccc(-c3cccs3)cc2)CCN1c1ccncc1 | 0.58 | – | CC50 [2]: > 25 µM
O=C1N(CCCCCOc2ccc(C(F)(F)F)cc2)CCN1c1ccncn1 | > 25 | > 25 | –
O=C1N(CCCCCCOc2cccc3cccnc23)CCN1c1ccncc1 | > 25 | > 25 | –
O=C1N(CCCCCCOc2ccc(-c3ccoc3)cc2)CCN1c1ccncc1 | 0.58 | > 25 | –
COc1ccc(-c2ccc(OCCCCCN3CCN(c4ccncc4)C3=O)cc2)cc1 | 0.34 | > 25 | CC50 [4, 9]: > 100 µM; CC50 [5, 10]: > 100 µM; Selectivity index [6]: > 294; Selectivity index [7]: > 74; Selectivity index [8]: > 294
O=C1N(CCCCCOc2ccc(-c3ccc(Cl)cc3)cc2)CCN1c1ccncc1 [listing 1 of 2 here] | – | – | CC50 [4]: 13 µM; CC50 [3]: 12.5 µM; CC50 [5]: 48 µM
O=C1N(CCCCCCCOc2ccc(Cl)cc2)CCN1c1ccncc1 | 0.66 | > 25 | –
O=C1N(CCCCCCOc2ccc(Br)cc2)CCN1c1cccnc1 | 2.07 | > 25 | –
O=C1N(CCCCCCCOc2ccc(Br)cc2)CCN1c1ccncn1 | > 25 | > 25 | –
N#Cc1ccc(-c2ccc(OCCCCCN3CCN(c4ccncc4)C3=O)cc2)cc1 | 2.66 | > 25 | –
O=C1N(CCCCCCOc2ccc(C(F)(F)F)cc2)CCN1c1ccncn1 | > 25 | > 25 | –
O=C1N(CCCCCCOc2ccc(Br)cc2)CCN1c1ccncn1 | > 25 | > 25 | –
CSc1ccc(OCCCCCCN2CCN(c3ccncc3)C2=O)cc1 | 4.96 | – | CC50 [2]: > 25 µM
COc1ccc(OCCCCCCN2CCN(c3ccncc3)C2=O)c(Cl)c1 | > 25 | > 25 | –
O=C1N(CCCCCOc2ccc(Cl)cc2)CCN1c1ccncc1 | 1.35 | – | CC50 [2]: > 25 µM
O=C1N(CCCCCCOc2ccc(F)cc2)CCN1c1ccncc1 | 3.01 | – | CC50 [2]: > 25 µM
O=C1N(CCCCCCOc2cccc3ccccc23)CCN1c1ccncc1 | > 6.25 | 6.25 | –
O=C1N(CCCCCOc2ccc(-c3ccc(Cl)cc3)cc2)CCN1c1ccncc1 [listing 2 of 2 here] | 0.06 | 6.25 | CC50 [4]: 6 µM; CC50 [5, 10]: 32 µM
O=C1N(CCCCCCOc2ccc(C(F)(F)F)cc2)CCN1c1ccccc1 | 12 | > 25 | –
CSc1ccc(OCCCCCCN2CCN(c3ccnc(Cl)c3)C2=O)cc1 | > 25 | > 25 | –
O=C1N(CCCCCCOc2ccc(Cl)cc2)CCN1c1cccnc1 | 2.52 | > 25 | –
Cc1ccc(OCCCCCCN2CCN(c3ccncc3)C2=O)cc1 | 6.36 | > 25 | –
O=C1N(CCCCCOc2ccc(Cl)cc2)CCN1c1cccnc1 | 4.65 | > 25 | –
O=C1N(CCCCCCCOc2ccc(Br)cc2)CCN1c1ccncc1 | 0.56 | > 25 | –

Structure (SMILES) | IC50 ([1]; Enterovirus A) [µM] | CC50 ([3]; Homo sapiens, RD) [µM] | also measured
O=C1N(CCCCCCOc2c(Cl)cccc2Cl)CCN1c1ccncc1 | > 25 | > 25 | –
O=C1N(CCCCCOc2ccc(-c3ccc([N+](=O)[O-])cc3)cc2)CCN1c1ccncc1 [listing 1 of 3 here] | – | – | Selectivity index [6]: > 169 and 200; Selectivity index [7]: > 76; Selectivity index [8]: > 169 and 212
CN(C)c1cccc(OCCCCCCN2CCN(c3ccncc3)C2=O)c1 | > 25 | > 25 | –
O=C1N(CCCCCOc2ccc(-c3ccc([N+](=O)[O-])cc3)cc2)CCN1c1ccncc1 [listing 2 of 3 here] | – | – | CC50 [4]: 66 µM; IC50 [1]: 0.33 µM; CC50 [5]: 70 µM
O=C1N(CCCCCCOc2ccc(F)cc2)CCN1c1cccnc1 | 9.33 | > 25 | –
O=C1N(CCCCCCOc2ccc(Br)cc2)CCN1c1ccccc1 | 10.6 | > 25 | –
O=C1N(CCCCCCCOc2ccc(C(F)(F)F)cc2)CCN1c1ccncc1 | 0.61 | 6.25 | –
O=C1N(CCCCCOc2ccc(-c3ccc([N+](=O)[O-])cc3)cc2)CCN1c1ccncc1 [listing 3 of 3 here] | 0.59 | > 25 | CC50 [4, 9]: > 100 µM; CC50 [5, 10]: > 100 µM
Cc1ccc(OCCCCCCN2CCN(c3cccnc3)C2=O)cc1 | > 25 | > 25 | –
O=C1N(CCCCCCCOc2ccc(Cl)cc2)CCN1c1cccnc1 | 1.43 | > 25 | –
O=C1N(CCCCCCOc2ccc(Cl)cc2)CCN1c1ccncc1 | 1.5 | > 25 | –
O=C1N(CCCCCCOc2ccc(C(F)(F)F)cc2)CCN1c1ccnc(Cl)c1 | > 25 | > 25 | –
O=C1N(CCCCCOc2ccc(C(F)(F)F)cc2)CCN1c1ccncc1 | 1.35 | 12.5 | –
COc1ccc(OCCCCCCN2CCN(c3ccncc3)C2=O)cc1 | 5.43 | – | CC50 [2]: > 25 µM
O=C1N(CCCCCCOc2ccc(C(F)(F)F)cc2)CCN1c1cccnc1 | 2.1 | > 25 | –
O=C1N(CCCCCOc2ccc(Br)cc2)CCN1c1ccnc(Cl)c1 | > 25 | > 25 | –
CC(C)(C)c1ccc(OCCCCCCN2CCN(c3cccnc3)C2=O)cc1 | > 25 | > 25 | –
O=C1N(CCCCCCOc2ccc(Cl)cc2)CCN1c1ccncn1 | > 25 | > 25 | –
O=C1N(CCCCCCOc2ccc(Br)cc2)CCN1c1ccnc(Cl)c1 | > 25 | > 25 | –
O=C1N(CCCCCOc2ccc(Br)cc2)CCN1c1ccccc1 | 10.7 | > 25 | –
O=C1N(CCCCCCOc2cccc(Br)c2)CCN1c1ccncc1 | > 25 | > 25 | –
O=C1N(CCCCCCOc2ccc(Cl)cc2)CCN1c1ccccc1 | 10.8 | > 25 | –
N#Cc1ccc(OCCCCCCN2CCN(c3ccncc3)C2=O)cc1 | > 0.39 | 0.39 | –
O=C1N(CCCCCOc2ccc(-c3ccc(Br)cc3)cc2)CCN1c1ccncc1 | 0.14 | > 25 | CC50 [4, 9]: > 100 µM; CC50 [5, 10]: > 100 µM; Selectivity index [6]: > 714; Selectivity index [7]: > 179; Selectivity index [8]: > 714
